From ChEMBL document CHEMBL4414644, “A New Approach of Mitigating CYP3A4 Induction Led to the Discovery of Potent Hepatitis B Virus (HBV) Capsid Inhibitor with Optimal ADMET Profiles” (J Med Chem, 2019)

Legend:
[1] = Cytotoxicity in human HepDE19 cells assessed as reduction in cell viability incubated for 5 days by CCK8 assay; format: cell-based
How it was run: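 HepDE19 cells were grown in DMEM-F12 with 10% FBS, penicillin/streptomycin and 0.5 mg/mL G418, then seeded at 5 × 10^3 cells/well. Compound exposure lasted 5 days. Viability was read with CCK-8 after 2 h at 37 °C, measuring OD450 and OD630. CC50 was the concentration killing 50% of cells; duplicate runs.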

[2] = Induction of CYP3A4 gene expression in cryopreserved human hepatocytes assessed as increase in CYP3A4 mRNA level at 10 uM incubated for 24 hrs by qRT-PCR analysis relative to rifampicin; format: ADME, cell-based
How it was run: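 Cryopreserved hepatocytes from one human donor were seeded at 1 × 10^6 cells/mL and cultured 24 h in serum-free Williams E. Compounds at 0.1, 1.0 and 10 µM (0.1% DMSO) were added in triplicate for 24 h, with vehicle wells as negative controls. Positive controls were omeprazole for CYP1A2, phenobarbital for CYP2B6 and rifampicin for CYP3A4. mRNA was measured by TaqMan qRT-PCR normalised to PPIA (2^-ΔΔCT) and expressed as % of the positive control.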

Activity [2]	Compound	CC50 at 120 h [1]
	COC(=O)C1=C(CN2CCOC[C@H]2C(=O)O)NC(c2nccs2)=N[C@H]1c1ccc(C)c(F)c1	> 100 µM
73%	CCOC(=O)C1=C(CN2CCOC[C@H]2C(=O)O)NC(c2nccs2)=N[C@H]1c1ccc(Br)c(F)c1	14 µM
135%	CCOC(=O)C1=C(CN2CCOC[C@H]2C(=O)O)NC(c2nccs2)=N[C@H]1c1ccc(F)cc1F	> 100 µM
26%	COC(=O)C1=C(CN2CCOC[C@H]2C(=O)O)NC(c2nccs2)=N[C@H]1c1ccc(Br)c(F)c1	76 µM
36%	COC(=O)C1=C(CN2CCOC[C@H]2C(=O)O)NC(c2nccs2)=N[C@H]1c1ccc(F)c(F)c1	> 100 µM
111%	COC(=O)C1=C(CN2CCOC[C@H]2C(=O)O)N=C(c2nccs2)N[C@H]1c1ccc(F)cc1Cl	> 100 µM
41%	CCOC(=O)C1=C(CN2CCOC[C@H]2C(=O)O)NC(c2nccs2)=N[C@H]1c1ccc(F)c(F)c1	> 100 µM
40%	CCOC(=O)C1=C(CN2CCOC[C@H]2C(=O)O)NC(c2nccs2)=N[C@H]1c1ccc(C)c(F)c1	85 µM

Compound	Activity [2]	CC50 at 120 h [1]
CCOC(=O)C1=C(CN2CCOC[C@H]2C(=O)O)NC(c2nccs2)=N[C@H]1c1ccc(F)cc1	85%	62 µM
